# Data as given in ChEMBL document CHEMBL4014347, “Targeting Mycolic Acid Transport by Indole-2-carboxamides for the Treatment of Mycobacterium abscessus Infections” (J Med Chem, 2017).
# What was measured:
# [1] = system: Mycobacteroides abscessus; test: Antibacterial activity against Mycobacterium abscessus CIP104536 after 3 to 5 days by two fold serial dilution method; assay type: functional
# Procedure, shortened: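 Broth microdilution per CLSI in cation-adjusted Mueller–Hinton broth; exponential-phase inoculum 5 × 10^6 CFU/mL; two-fold serial dilutions from highest concentration, solvent wells as control; 30 °C for 3−5 days; MIC read visually and confirmed by absorbance at 560 nm; triplicate on three independent occasions.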
# [2] = Selectivity index, ratio of IC50 for African green monkey Vero cells to MIC for Mycobacterium abscessus CIP104536; assay type: toxicity; details: read-out: Selectivity Index
# [3] = system: Mycobacterium tuberculosis; test: Antibacterial activity against Mycobacterium tuberculosis by AlamarBlue assay; assay type: functional
# Vero = test: Cytotoxicity against African green monkey Vero cells; assay type: cell-based; details: Chlorocebus sabaeus
# [4] = Selectivity index, ratio of IC50 for African green monkey Vero cells to MIC=<90 for Mycobacterium tuberculosis; assay type: toxicity; details: read-out: Selectivity Index
# [5] = system: Mycobacteroides abscessus; test: Antibacterial activity against Mycobacterium abscessus CIP_PIPD1 harboring MAB_4508 g925c/A309P mutant after 3 to 5 days by two fold serial dilution method; assay type: functional
# Procedure, shortened: (§1)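 Broth microdilution in cation-adjusted Mueller−Hinton broth per CLSI; inoculum 5 × 10^6 CFU/mL of exponential-phase bacteria; two-fold serial dilutions, solvent-only wells as control; 30 °C for 3−5 days; MIC read visually and confirmed by absorbance at 560 nm; triplicate on three independent occasions.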
# [6] = system: Mycobacteroides abscessus; test: Antibacterial activity against non CF patient derived Mycobacterium abscessus subsp. abscessus isolate CIP104536 smooth variant after 3 to 5 days by two fold serial dilution method; assay type: functional; procedure, shortened: as §1
# [7] = system: Mycobacteroides abscessus; test: Antibacterial activity against Mycobacterium abscessus CIP_OK4-10 harboring MAB_4508 g925c/A309P mutant after 3 to 5 days by two fold serial dilution method; assay type: functional; procedure, shortened: as §1
# [8] = system: Mycobacterium tuberculosis; test: Inhibition of C-terminal His-tagged Mycobacterium tuberculosis Ag85C expressed in Escherichia coli C41 (DE3) at 2.5 to 50 uM after 1 hr by resorufin butyrate-based fluorescence assay
# Procedure, shortened: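 Purified Ag85C mycolyltransferase activity measured with the fluorescent probe resorufin butyrate; compounds tested at 2.5 to 50 μM.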
# [9] = Antibacterial activity against Mycobacterium abscessus subsp. bolletii isolate CIP108541 smooth variant after 3 to 5 days by two fold serial dilution method; assay type: functional; details: Mycobacteroides abscessus; procedure, shortened: as §1
# [10] = Antibacterial activity against non CF patient derived Mycobacterium abscessus subsp. bolletii isolate 17 smooth variant after 3 to 5 days by two fold serial dilution method; assay type: functional; details: Mycobacteroides abscessus; procedure, shortened: as §1
# [11] = system: Mycobacteroides abscessus; test: Antibacterial activity against CF patient derived Mycobacterium abscessus subsp. massiliense isolate 111 smooth variant after 3 to 5 days by two fold serial dilution method; assay type: functional; procedure, shortened: as §1
# [12] = system: Mycobacteroides abscessus; test: Antibacterial activity against Addison's disease patient derived Mycobacterium abscessus subsp. massiliense isolate CIP108297 rough variant after 3 to 5 days by two fold serial dilution method; assay type: functional; procedure, shortened: as §1
# [13] = system: Mycobacteroides abscessus; test: Antibacterial activity against CF patient derived Mycobacterium abscessus subsp. abscessus isolate 2648 rough variant after 3 to 5 days by two fold serial dilution method; assay type: functional; procedure, shortened: as §1
# [14] = system: Mycobacteroides abscessus; test: Antibacterial activity against non CF patient derived Mycobacterium abscessus subsp. abscessus isolate 2587 smooth variant after 3 to 5 days by two fold serial dilution method; assay type: functional; procedure, shortened: as §1
# [15] = system: Mycobacteroides abscessus; test: Antibacterial activity against CF patient derived Mycobacterium abscessus subsp. massiliense isolate 185 smooth variant after 3 to 5 days by two fold serial dilution method; assay type: functional; procedure, shortened: as §1
# [16] = system: Mycobacteroides abscessus; test: Antibacterial activity against CF patient derived Mycobacterium abscessus subsp. massiliense isolate 122 smooth variant after 3 to 5 days by two fold serial dilution method; assay type: functional; procedure, shortened: as §1
# [17] = system: Mycobacteroides abscessus; test: Antibacterial activity against CF patient derived Mycobacterium abscessus subsp. abscessus smooth variant after 3 to 5 days by two fold serial dilution method; assay type: functional; procedure, shortened: as §1
# [18] = Antibacterial activity against CF patient derived Mycobacterium abscessus subsp. bolletii isolate 112 rough variant after 3 to 5 days by two fold serial dilution method; assay type: functional; details: Mycobacteroides abscessus; procedure, shortened: as §1
# [19] = system: Mycobacteroides abscessus; test: Antibacterial activity against CF patient derived Mycobacterium abscessus subsp. massiliense isolate 107 smooth variant after 3 to 5 days by two fold serial dilution method; assay type: functional; procedure, shortened: as §1
# [20] = system: Mycobacteroides abscessus; test: Antibacterial activity against non CF patient derived Mycobacterium abscessus subsp. abscessus isolate 3022 rough variant after 3 to 5 days by two fold serial dilution method; assay type: functional; procedure, shortened: as §1
# [21] = system: Mycobacteroides abscessus; test: Antibacterial activity against CF patient derived Mycobacterium abscessus subsp. abscessus isolate 2069 smooth variant after 3 to 5 days by two fold serial dilution method; assay type: functional; procedure, shortened: as §1
# [22] = Antibacterial activity against CF patient derived Mycobacterium abscessus subsp. bolletii isolate 97 smooth variant after 3 to 5 days by two fold serial dilution method; assay type: functional; details: Mycobacteroides abscessus; procedure, shortened: as §1
# [23] = system: Mycobacteroides abscessus; test: Antibacterial activity against CF patient derived Mycobacterium abscessus subsp. massiliense isolate 212 smooth variant after 3 to 5 days by two fold serial dilution method; assay type: functional; procedure, shortened: as §1
# [24] = system: Mycobacteroides abscessus; test: Antibacterial activity against CF patient derived Mycobacterium abscessus subsp. massiliense isolate 140 smooth variant after 3 to 5 days by two fold serial dilution method; assay type: functional; procedure, shortened: as §1
# [25] = system: Mycobacteroides abscessus; test: Antibacterial activity against CF patient derived Mycobacterium abscessus subsp. massiliense isolate 100 smooth variant after 3 to 5 days by two fold serial dilution method; assay type: functional; procedure, shortened: as §1
# [26] = system: Mycobacteroides abscessus; test: Antibacterial activity against CF patient derived Mycobacterium abscessus subsp. massiliense isolate 120 smooth variant after 3 to 5 days by two fold serial dilution method; assay type: functional; procedure, shortened: as §1
# [27] = system: Mycobacteroides abscessus; test: Antibacterial activity against CF patient derived Mycobacterium abscessus subsp. abscessus rough variant after 3 to 5 days by two fold serial dilution method; assay type: functional; procedure, shortened: as §1
# [28] = system: Mycobacteroides abscessus; test: Antibacterial activity against CF patient derived Mycobacterium abscessus subsp. abscessus isolate 1298 smooth variant after 3 to 5 days by two fold serial dilution method; assay type: functional; procedure, shortened: as §1
# [29] = Antibacterial activity against CF patient derived Mycobacterium abscessus subsp. bolletii isolate 116 smooth variant after 3 to 5 days by two fold serial dilution method; assay type: functional; details: Mycobacteroides abscessus; procedure, shortened: as §1
# [30] = system: Mycobacteroides abscessus; test: Antibacterial activity against CF patient derived Mycobacterium abscessus subsp. abscessus isolate 3321 smooth variant after 3 to 5 days by two fold serial dilution method; assay type: functional; procedure, shortened: as §1
# [31] = Antibacterial activity against CF patient derived Mycobacterium abscessus subsp. bolletii isolate 108 rough variant after 3 to 5 days by two fold serial dilution method; assay type: functional; details: Mycobacteroides abscessus; procedure, shortened: as §1
# [32] = Antibacterial activity against CF patient derived Mycobacterium abscessus subsp. bolletii isolate 114 smooth variant after 3 to 5 days by two fold serial dilution method; assay type: functional; details: Mycobacteroides abscessus; procedure, shortened: as §1
# [33] = Antibacterial activity against non CF patient derived Mycobacterium abscessus subsp. bolletii isolate 19 rough variant after 3 to 5 days by two fold serial dilution method; assay type: functional; details: Mycobacteroides abscessus; procedure, shortened: as §1
# [34] = system: Mycobacteroides abscessus; test: Antibacterial activity against Addison's disease patient derived Mycobacterium abscessus subsp. massiliense isolate CIP108297 smooth variant after 3 to 5 days by two fold serial dilution method; assay type: functional; procedure, shortened: as §1
# [35] = system: Mycobacteroides abscessus; test: Antibacterial activity against CF patient derived Mycobacterium abscessus subsp. abscessus isolate 2524 rough variant after 3 to 5 days by two fold serial dilution method; assay type: functional; procedure, shortened: as §1
# [36] = system: Mycobacteroides abscessus; test: Antibacterial activity against CF patient derived Mycobacterium abscessus subsp. massiliense isolate 210 rough variant after 3 to 5 days by two fold serial dilution method; assay type: functional; procedure, shortened: as §1
# [37] = system: Mycobacteroides abscessus; test: Antibacterial activity against non CF patient derived Mycobacterium abscessus subsp. abscessus isolate CIP104536 rough variant after 3 to 5 days by two fold serial dilution method; assay type: functional; procedure, shortened: as §1
smiles,measurement,setting,value
O=C(NC12CC3CC(CC(C3)C1)C2)c1cc2c(Cl)cc(Cl)cc2[nH]1,MIC,[1],> 32 µg/mL
same,selectivity ratio,[2],≥ 1
same,MIC=<90,[3],0.0039 µg/mL
same,IC50,Vero,≥ 32 µg/mL
same,selectivity ratio,[4],≥ 8210
Cc1cc(C)c2cc(C(=O)NC3CCCCCCC3)oc2c1,MIC,[1],0.5 µg/mL
same,MIC=<90,[3],8 µg/mL
Cc1ccc2[nH]c(C(=O)NC3CCCCCC3)cc2c1,MIC,[1],0.25 µg/mL
same,MIC=<90,[3],0.25 µg/mL
Cc1cccc2[nH]c(C(=O)NC3CCCCCC3)cc12,MIC,[1],0.25 µg/mL
same,MIC=<90,[3],0.0313 µg/mL
Cc1ccccc1CN1CCC(O)(c2ccc(Cl)c(C(F)(F)F)c2)CC1,MIC,[5],8 µg/mL
same,MIC,[6],0.125 µg/mL
same,MIC,[7],8 µg/mL
Cc1cc(C)c2cc(CNC(=O)C3CCCCCC3)[nH]c2c1,MIC,[1],> 32 µg/mL
same,MIC=<90,[3],16 µg/mL
CC1(C)C2CC[C@@]1(C)C(NC(=O)c1cc3c(Cl)cc(Cl)cc3[nH]1)C2 (some centres not stated),MIC,[1],> 32 µg/mL
same,selectivity ratio,[2],0.25
same,MIC=<90,[3],0.0156 µg/mL
same,IC50,Vero,8 µg/mL
same,selectivity ratio,[4],513
O=c1c2ccccc2[se]n1-c1ccccc1,inhibition,[8],Dose-dependent effect
NCC[C@H](O)C(=O)N[C@@H]1C[C@H](N)[C@@H](O[C@H]2O[C@H](CN)[C@@H](O)[C@H](O)[C@H]2O)[C@H](O)[C@H]1O[C@H]1O[C@H](CO)[C@@H](O)[C@H](N)[C@H]1O [AMIKACIN],MIC,[9],25 µg/mL
same,MIC,[10],12.5 µg/mL
same,MIC,[11],25 µg/mL
same,MIC,[12],12.5 µg/mL
same,MIC,[13],12.5 µg/mL
same,MIC,[14],25 µg/mL
same,MIC,[15],25 µg/mL
same,MIC,[16],12.5 µg/mL
same,MIC,[17],12.5 µg/mL
same,MIC,[18],> 100 µg/mL
same,MIC,[19],12.5 µg/mL
same,MIC,[20],12.5 µg/mL
same,MIC,[21],25 µg/mL
same,MIC,[22],12.5 µg/mL
same,MIC,[23],25 µg/mL
same,MIC,[6],25 µg/mL
same,MIC,[24],25 µg/mL
same,MIC,[25],> 100 µg/mL
same,MIC,[26],12.5 µg/mL
same,MIC,[27],12.5 µg/mL
same,MIC,[28],12.5 µg/mL
same,MIC,[29],12.5 µg/mL
same,MIC,[30],25 µg/mL
same,MIC,[31],12.8 µg/mL
same,MIC,[32],12.5 µg/mL
same,MIC,[33],50 µg/mL
same,MIC,[34],25 µg/mL
same,MIC,[35],25 µg/mL
same,MIC,[36],12.5 µg/mL
same,MIC,[37],12.5 µg/mL
Cc1cccc2cc(C(=O)NC3CCCCCC3)[nH]c12,MIC,[1],16 µg/mL
same,MIC=<90,[3],1 µg/mL
O=C(NC1Cc2ccccc2C1)c1cc2c(Cl)cc(Cl)cc2[nH]1,MIC,[1],> 32 µg/mL
same,MIC=<90,[3],0.25 µg/mL
CC(C)=CCC/C(C)=C/CNC(=O)c1cc2c(Cl)cc(Cl)cc2[nH]1,MIC,[1],> 32 µg/mL
same,MIC=<90,[3],4 µg/mL
C[C@@H]1[C@@H](NC(=O)c2cc3ccc(Br)cc3[nH]2)C[C@H]2C[C@@H]1C2(C)C,MIC,[1],0.125 µg/mL
same,MIC=<90,[3],0.0039 µg/mL
NNC(=O)c1ccncc1 [ISONIAZID],MIC=<90,[3],0.04 µg/mL
same,IC50,Vero,> 256 µg/mL
same,selectivity ratio,[4],> 6400
O=C(NC1CCCCCC1)c1cc2c(F)cc(F)cc2[nH]1,MIC,[1],0.125 µg/mL
same,MIC=<90,[3],0.031 µg/mL
C[C@@H](NC(=O)c1cc2c(Cl)cc(Cl)cc2[nH]1)C1CCCCC1,MIC,[1],0.5 µg/mL
same,MIC=<90,[3],2 µg/mL
